Laboratory results reported in the M2OR odorant receptor database.

Target: T1, OR2M7 (Homo sapiens) (UniProt Q8NG81)
T1 sequence (whole entry): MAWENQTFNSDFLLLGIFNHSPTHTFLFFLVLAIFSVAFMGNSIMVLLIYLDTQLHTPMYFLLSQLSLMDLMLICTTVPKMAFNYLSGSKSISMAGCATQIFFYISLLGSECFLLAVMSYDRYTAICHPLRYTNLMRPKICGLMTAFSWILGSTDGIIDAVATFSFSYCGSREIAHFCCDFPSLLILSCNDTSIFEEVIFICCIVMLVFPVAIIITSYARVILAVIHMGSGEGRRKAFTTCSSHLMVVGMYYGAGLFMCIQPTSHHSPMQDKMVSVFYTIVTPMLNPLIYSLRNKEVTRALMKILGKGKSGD
Conditions: stereoisomer not certain
In short: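 Whether a receptor–molecule pair is responsive (active) rests on the original authors' judgment that its measured signal was statistically different from baseline. Pairs without that judgment are non-responsive (inactive). Sources used varied assay methods, commonly transient luciferase assays in mammalian cell lines.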
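Note: active if original authors judged signal statistically different from baseline.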

Odorant receptor agonist call, inactive:
CCCCCC=O
CCCCCCCCCO
CCC(=O)C(=O)CC
CCCCCCCC(=O)[O-].[H+]
CCCCCCC(C)=O
CCCCCCCCS
CCCCC(C)=O
CCOC(=O)C(C)C
CCCCCCCCCC(=O)[O-].[H+]
CC(=O)Oc1ccccc1
CCC(C(=O)O)c1ccccc1 (configuration not stated)
CCC(S)C(C)CO (configuration not stated)
CC12CCC(CC1=O)C2(C)C (configuration not stated)
CCCCCCCC(C)=O
CCCCC(=O)CC
COc1cc(C(=O)O)ccc1O
CC(=O)OCC=C(C)C
CCCCOC=O
CCCCCC(=O)CC
O=C1CCOc2ccccc21
O=C(c1ccccc1)c1ccccc1
O=C1Cc2ccccc2O1
CCCC(C)=O
CCCCOC(=O)C(C)OC(=O)CCC (configuration not stated)
CCCCCC1=C(C)CCC1=O
CCCCC(=O)O
CCCCCCC(=O)[O-].[H+]
